Reference: ChEMBL document CHEMBL4837219, “Chemical modification of NSC12 leads to a specific FGF-trap with antitumor activity in multiple myeloma” (Eur J Med Chem, 2021)
Calls of active or inactive are those of the source. The rule behind the calls is not given here.

Key:
KMS-11 [1] = assay: Trapping activity at FGF in human KMS-11 cells assessed as inhibition of FGFR3 phosphorylation at 6 uM measured after 6 hrs by western blot analysis; type: cell-based
In short: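 KMS-11 cells treated for 6 h with compound at 6.0 µM, then lysed in NP-40 buffer containing orthovanadate and protease inhibitors. Phospho-FGFR3 detected by western blot with anti-phospho-Y724 antibody, using β-actin or α-tubulin as loading control. Result expressed as % inhibition of FGFR3 phosphorylation by densitometry.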

KMS-11 [2] = assay: Antiproliferative activity against human KMS-11 cells assessed as reduction in cell viability incubated for 48 hrs by propidium iodide staining-based flow cytometric analysis; type: functional; settings: KMS-11, 48 h
In short: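 KMS-11 cells (maintained in RPMI1640 with 10% heat-inactivated FBS and 2.0 mM glutamine) exposed to increasing concentrations of compound for 48 h. Viable PI-negative cells counted by flow cytometry using the analyzer's absolute counting function. IC50 is the concentration giving 50% inhibition of proliferation, taken as the mean of at least 2 experiments run in triplicate.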

[3] = biological target: Fibroblast growth factor 2 (Homo sapiens, UniProt P09038); assay: Binding affinity to FGF2 (unknown origin) by sensor chip immobilization based surface plasmon resonance analysis
OPM-2 [4] = assay: Trapping activity at FGF in human OPM-2 cells assessed as inhibition of FGFR3 phosphorylation at 6 uM measured after 6 hrs by westernblot analysis; type: cell-based
In short: (§1)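 Cells cultured in RPMI1640 with 10% FBS and 2.0 mM glutamine, then treated 6 h with 6 µM compound. Washed in cold PBS and lysed in NP-40 buffer (20 mM Tris-HCl pH 8, 1 mM orthovanadate, protease inhibitors). Bradford used to normalize protein. Blots probed for phospho-FGFR3 (Y724), with β-actin or α-tubulin as loading control; percent inhibition read by densitometry.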

RPMI-8226 [5] = assay: Trapping activity at FGF in human RPMI-8226 cells assessed as inhibition of FGFR3 phosphorylation at 6 uM measured after 6 hrs by westernblot analysis; type: cell-based; in short: as §1
U-266 [6] = assay: Trapping activity at FGF in human U-266 cells assessed as inhibition of FGFR3 phosphorylation at 6 uM measured after 6 hrs by westernblot analysis; type: cell-based; in short: as §1
[7] = biological target: T1, Estrogen receptor (Homo sapiens) (UniProt P03372); assay: Displacement of [3H]estradiol from human full length recombinant ERalpha expressed in baculovirus-infected Sf9 cells at 5 uM incubated for 120 mins by radiometric scintillation counting analysis
T1 sequence (whole entry): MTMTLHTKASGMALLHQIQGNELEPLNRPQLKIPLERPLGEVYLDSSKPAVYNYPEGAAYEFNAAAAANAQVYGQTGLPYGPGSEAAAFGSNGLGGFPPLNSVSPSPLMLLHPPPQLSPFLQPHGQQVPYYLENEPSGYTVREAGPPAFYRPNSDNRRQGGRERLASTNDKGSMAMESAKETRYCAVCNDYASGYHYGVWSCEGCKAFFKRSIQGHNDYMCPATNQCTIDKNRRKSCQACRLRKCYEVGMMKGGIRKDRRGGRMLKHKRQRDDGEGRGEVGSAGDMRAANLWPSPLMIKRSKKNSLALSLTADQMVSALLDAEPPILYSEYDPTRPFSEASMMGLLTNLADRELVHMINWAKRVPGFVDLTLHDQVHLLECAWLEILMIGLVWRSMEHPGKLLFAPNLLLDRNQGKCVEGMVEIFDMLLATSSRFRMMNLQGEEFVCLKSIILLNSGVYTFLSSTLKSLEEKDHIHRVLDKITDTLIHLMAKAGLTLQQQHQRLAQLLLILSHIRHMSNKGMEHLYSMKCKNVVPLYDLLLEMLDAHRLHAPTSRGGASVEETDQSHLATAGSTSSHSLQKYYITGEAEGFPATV
In short: (§2)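 Radioligand competition binding to human ERα or ERβ, run as an outsourced panel assay. Readout is % inhibition of specific [3H]estradiol binding at 5.0 and 50 µM compound. Run in duplicate, and the mean of the duplicates is reported.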

[8] = biological target: T1, Estrogen receptor (Homo sapiens); assay: Displacement of [3H]estradiol from human full length recombinant ERalpha expressed in baculovirus-infected Sf9 cells at 50 uM incubated for 120 mins by radiometric scintillation counting analysis; in short: as §2
[9] = biological target: Estrogen receptor beta (Homo sapiens) (UniProt Q92731); assay: Displacement of [3H]estradiol from human full length recombinant ERbeta expressed in baculovirus-infected Sf9 cells at 5 uM incubated for 120 mins by radiometric scintillation counting analysis; in short: as §2
[10] = biological target: Estrogen receptor beta (Homo sapiens) (UniProt Q92731); assay: Displacement of [3H]estradiol from human full length recombinant ERbeta expressed in baculovirus-infected Sf9 cells at 50 uM incubated for 120 mins by radiometric scintillation counting analysis; in short: as §2
KMS-11 [11] = assay: Antitumor activity against human KMS-11 cells xenografted in NOD-SCID mouse assessed as tumor growth inhibition at 7.5 mg/kg, ip administered every other day measured at day 17 post-tumor implantation by caliper analysis; type: functional, organism-based
In short: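 Female NOD/SCID mice, six to eight weeks old, injected s.c. with 5 × 10^6 KMS-11 cells in PBS. Once tumors were palpable (10 days), mice were randomized and given 7.5 mg/kg i.p. every other day, with DMSO as vehicle control; n = 5 per group. Tumor volume from caliper measurements, V = (D × d²)/2. Tumors excised and weighed at day 17.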

[12] = Total plasma concentration in NOD-SCID mouse at 7.5 mg/kg, ip measured after 90 mins by HPLC/MS/MS analysis; type: ADME, organism-based
In short: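 A single 7.5 mg/kg i.p. dose given to eight-week-old NOD/SCID mice (n = 4). Blood collected at 90 min. Plasma treated with acetonitrile containing internal standard (1:2) to precipitate protein, centrifuged, and the supernatant analyzed by C18 gradient HPLC-MS/MS in ESI-negative MRM mode. Calibration in spiked blank plasma, linear over 1–1000 nM, LOQ 1 nM. Values are mean ± SEM.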

OPM-2 [13] = assay: Antiproliferative activity against human OPM-2 cells assessed as reduction in cell viability incubated for 48 hrs by propidium iodide staining-based flow cytometric analysis; type: functional; settings: OPM-2, 48 h
In short: (§3)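 Myeloma cells kept at low passage in RPMI1640 with 10% heat-inactivated FBS and 2.0 mM glutamine, Mycoplasma-tested, authenticated. Exposed to increasing concentrations of test compound for 48 h. Viable cells counted as propidium iodide-negative by flow cytometry with absolute counts. IC50 = concentration halving proliferation; mean of at least 2 experiments in triplicate.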

RPMI-8226 [14] = assay: Antiproliferative activity against human RPMI-8226 cells assessed as reduction in cell viability incubated for 48 hrs by propidium iodide staining-based flow cytometric analysis; type: functional; settings: RPMI-8226, 48 h; in short: as §3
U-266 [15] = assay: Antiproliferative activity against human U-266 cells assessed as reduction in cell viability incubated for 48 hrs by propidium iodide staining-based flow cytometric analysis; type: functional; settings: U-266, 48 h; in short: as §3
[16] = Drug metabolism in NOD-SCID mouse plasma assessed as (1R)-4,4,4-trifluoro-1-((3S,10R,13S,17S)-3-hydroxy-10,13-dimethyl-2,3,4,7,8,9,10,11,12,13,14,15,16,17-tetradecahydro-1H-cyclopenta[a]phenanthren-17-yl)-3-(trifluoromethyl)butane-1,3-diol formation at 7.5 mg/kg, ip measured after 90 mins by HPLC-MS/MS analysis; type: ADME, organism-based; settings: in vivo, 1.5 h

Estrogen receptor beta (Homo sapiens), sequence (Q92731 whole entry): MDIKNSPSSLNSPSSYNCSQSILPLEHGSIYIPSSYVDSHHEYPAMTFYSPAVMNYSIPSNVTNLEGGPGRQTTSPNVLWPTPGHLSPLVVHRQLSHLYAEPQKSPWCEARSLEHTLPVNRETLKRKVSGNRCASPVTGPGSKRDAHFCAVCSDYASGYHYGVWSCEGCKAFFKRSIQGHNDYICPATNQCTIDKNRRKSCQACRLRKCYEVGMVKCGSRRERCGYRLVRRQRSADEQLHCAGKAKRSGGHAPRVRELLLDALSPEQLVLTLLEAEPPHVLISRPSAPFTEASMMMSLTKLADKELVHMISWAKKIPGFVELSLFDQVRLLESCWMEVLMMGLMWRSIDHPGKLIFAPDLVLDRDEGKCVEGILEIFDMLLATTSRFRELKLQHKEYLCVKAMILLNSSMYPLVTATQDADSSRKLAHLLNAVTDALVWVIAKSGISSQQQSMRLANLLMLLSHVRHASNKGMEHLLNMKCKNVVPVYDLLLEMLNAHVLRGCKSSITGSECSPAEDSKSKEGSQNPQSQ
Fibroblast growth factor 2, sequence (P09038 143-288 limits assumed): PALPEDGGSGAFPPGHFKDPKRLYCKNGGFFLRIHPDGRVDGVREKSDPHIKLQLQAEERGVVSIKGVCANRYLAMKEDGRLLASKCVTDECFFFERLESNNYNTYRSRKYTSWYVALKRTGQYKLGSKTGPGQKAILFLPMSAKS

Kd [3]: 30 µM | inhibition [7]: 7.4% | inhibition [8]: 50% | inhibition [9]: 21.4% | inhibition [10]: 71.3% | concentration at 1.5 h [12]: 7.5 nM | IC50 (RPMI-8226 [14]): 7.3 µM | Drug metabolism [16]: Metabolite_Detected
SMILES: C[C@]12CC[C@H]3[C@@H](CC=C4C[C@@H](OC(=O)CN)CC[C@@]43C)[C@@H]1CC[C@@H]2[C@H](O)CC(O)(C(F)(F)F)C(F)(F)F
inhibition (KMS-11 [1]): 100% | IC50 (KMS-11 [2]): 2.3 µM | Activity (OPM-2 [4]): Active | Activity (RPMI-8226 [5]): Active | Activity (U-266 [6]): Active | Activity (KMS-11 [11]): inactive | IC50 (OPM-2 [13]): 7.3 µM | IC50 (U-266 [15]): 6.9 µM
